# Screening data as filed in PubChem.
# CXCR6 block = inhibitors of human CXCR6 receptor; O00574; CHO-K1 PathHunter CXCR6 beta-arrestin, luminescence; inhibition, % at 20 µM; 360,000 tested, 0.36% active; AID 602244; in the data active = inhibition above about 34%, passing the limit was not always enough;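 also: antagonist mode with CXCL16 agonist at 10 nM final; 0% = 10 nM CXCL16 with DMSO and 100% = unstimulated wells without agonist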
# APJ agonist = APJ receptor agonism; P35414; CHO-K1 APJ PathHunter beta-arrestin, luminescence; 0% DMSO wells, 100% apelin; activation, % at 20 µM; 330,000 tested, 0.11% active; AID 2520;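 active = activation more than six SD over the plate average, tested at 20 µM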;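 also: 0% = DMSO alone and 100% = apelin-13 at 10 nM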
#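 Assay system: CHO-K1 cells stably expressing ProLink-tagged human APJ and arrestin–beta-gal acceptor. Compound dosing: 20 µM single point, 1% DMSO. Times: 16-18 h seeding, 90 min dark compound exposure, 60 min detection. Detection: beta-gal luminescence. Evaluation: APJ–arrestin association signal. Controls: negative DMSO alone, positive Apelin-13 at 10 nM.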
# CCR6 antagonist = antagonists of human CCR6 receptor. P51684. inhibition, % at 20 µM. AID 493098. 340,000 tested, 0.49% active. CHO-K1 CCR6 PathHunter beta-arrestin, luminescence, CCL20-stimulated;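 active = compounds whose inhibition of the agonist-driven luminescence signal at 20 µM reaches about 50%, limit read from the data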;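 also: cells stimulated with CCL20 at 14 nM final; plate controls were DMSO with CCL20 for no effect and DMSO without agonist for full effect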
# Target sequence (P51684 whole entry, looked up): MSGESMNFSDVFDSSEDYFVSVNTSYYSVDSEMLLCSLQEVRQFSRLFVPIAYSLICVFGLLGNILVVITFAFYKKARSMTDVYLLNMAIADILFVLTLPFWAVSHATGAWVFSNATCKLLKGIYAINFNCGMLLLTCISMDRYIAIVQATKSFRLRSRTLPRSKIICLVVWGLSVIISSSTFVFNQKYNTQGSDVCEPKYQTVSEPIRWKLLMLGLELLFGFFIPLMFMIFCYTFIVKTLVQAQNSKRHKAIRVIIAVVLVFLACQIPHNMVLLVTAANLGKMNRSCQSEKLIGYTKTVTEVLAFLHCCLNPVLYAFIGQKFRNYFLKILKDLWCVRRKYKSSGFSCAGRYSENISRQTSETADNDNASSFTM
# APJ antag = APJ receptor antagonism; P35414; CHO-K1 APJ beta-arrestin complementation, luminescence; inhibition, % at 20 µM; 330,000 tested, 0.32% active; AID 2521;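 active = inhibition above about 40% at 20 µM, limit read from the data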;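 also: cells challenged with 10 nM apelin-13 agonist together with compound; plate controls were apelin-13 plus DMSO wells for no effect and DMSO wells lacking apelin-13 for full effect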
# EBI2 antag = EBI2 (human) antagonism | inhibition, % at 5 µM | AID 651636 | P32249 | 360,000 tested, 0.81% active | EBI2 beta-arrestin recruitment, luminescence, 7a,25-OHC stimulated; in the data active = inhibition above about 38%;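 also: enzyme fragment complementation signal reports receptor beta-arrestin coupling in cells; 0% = agonist plus DMSO wells and 100% = wells without agonist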
# APJ ag confirm = confirmation of human APJ apelin receptor agonists; shares compounds with APJ agonist; CHO-K1 APJ PathHunter beta-arrestin, luminescence; AID 2764; 310 tested, 10% active; activation, % at 20 µM;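 active = activation above 40%, taking the highest of four retests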;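 also: plate controls were DMSO wells for no effect and apelin-13 at 10 nM for full effect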
# Starred values were filed as active, the others as inactive; x = no result shown. An excerpt weighted towards active compounds, which were near 1.5% of everything screened.
SMILES,CXCR6 block,APJ agonist,CCR6 antagonist,APJ antag,EBI2 antag,APJ ag confirm
CCCN1C(=O)C(Cc2nc3ccccc3c(=O)n2-c2ccccc2)c2ccccc21 (stereo not drawn),6,-4,14,-1,11,x
COc1cccc(-c2sc3ccc(OC)cc3c2-c2ccc(OCCN(C)C)cc2)c1,3,-4,39,5,-6,x
CC(=O)Nc1ccc(NC(=O)CSc2ncnc3sc(C)c(C)c23)cc1,-2,0,5,-5,-6,x
COc1ccc2noc3c2c1C(=O)c1ccccc1-3,-2,21*,-4,-35,-21,28
COc1ccc([C@H]2CC(=O)C=C(c3cccc(Br)c3)C2)cc1,2,-3,19,8,41,x
CC1(C)CC(=O)C2=C(C1)OC1=C(C(=O)CC(C)(C)C1)C2c1cccc([N+](=O)[O-])c1,8,x,x,x,-16,x
CCOc1ccccc1-c1nc(-c2ccc(NC(=O)Cc3ccc(OC)cc3)cc2)no1,0,22*,-1,-10,0,20
COc1ccc(S(=O)(=O)NC2CC2)cc1-n1cnnn1,-5,14*,7,-26,-6,8
N/C(=N\OC(=O)c1ccc(Br)cc1)c1ccncc1,-13,12*,-14,-24,-11,26
COC(=O)c1ccc(OCC(=O)c2ccc(O)cc2O)cc1,4,-4,-11,12,-1,x
Cc1ccc(-c2nn(-c3ccccc3)cc2/C=C/C(=O)OCC(=O)NC2CC2)o1,-6,12*,-10,-27,-15,5
COc1ccccc1CNC(=O)C(C)Sc1ccc(C)cc1 (stereo not drawn),-8,-1,9,3,8,x
CCOC(=O)c1c(SC)n(-c2ccccc2)c(=S)n(-c2ccccc2)c1=O,8,x,10,x,-8,x
COC(=O)c1ccc(/C=C/C(=O)OCC(=O)Nc2sccc2C(N)=O)cc1,2,31*,-9,-9,-20,47*
COc1ccc(S(=O)(=O)N2CCC(C(=O)NCc3ccncc3)CC2)cc1,-7,1,9,-7,-12,x
Cc1ccc(-c2nnc3n2CCCCC3)cc1,-2,-2,-12,2,-3,x
CN(C)CCCN(C(=O)c1ccc(S(=O)(=O)N2CCc3ccccc3C2)cc1)c1nc2ccc(F)cc2s1,-9,47*,6,2,14,22
O=C(/C=C/c1ccc(OCCCF)cc1)Nc1ccnc(-c2ccncc2)n1,-7,16*,-18,-24,7,36
CCCCNc1c(-c2ccc(OC)c(SC(C)CC)c2)nc2ccc(C)cn12 (stereo not drawn),12,26*,25,-28,-71,9
Cc1nc2c(C)cccn2c(=O)c1NC(=O)c1ccc(Br)o1,3,1,5,15,3,x
CCCCNc1c(-c2ccc(OC)c(SC3CCCCC3)c2)nc2ccc(C)cn12,23,18*,25,4,-22,30
COc1cc2c3nnc(-c4ccc(F)cc4)c-3cn(Cc3ccccc3)c2cc1OC,-4,24*,4,18,2,36
COc1cccc(NC(=O)CN(C)C(=O)COc2cc(C)ccc2Cl)c1,4,4,6,-52,2,x
Cc1ccc2nc(N(CCCN(C)C)C(=O)c3ccc(S(=O)(=O)N4CCc5ccccc5C4)cc3)sc2c1,-9,79*,13,-40,8,46*
N/C(Cc1ccc(Cl)c(Cl)c1)=N\OC(=O)c1cccs1,-19,19*,-25,-47,-22,40*
SMILES,CXCR6 block,APJ agonist,CCR6 antagonist,APJ antag,EBI2 antag,APJ ag confirm
CN1CCN(Cn2cc(/C=C/C(=O)c3ccccc3)c3ccccc32)CC1,1,-4,-2,1,-1,x
N/C(=N\OS(=O)(=O)c1ccc2ccccc2c1)c1cccnc1,-2,-3,-16,6,-9,x
COC(=O)C1(Cc2cc(-c3cccnc3)no2)CCN(C(=O)OC(C)(C)C)CC1,-27,36*,-12,-191,-42,32
O=C(NCCc1c[nH]c2ccccc12)c1cccc(S(=O)(=O)Nc2ccccc2Cl)c1,-3,2,-18,-16,7,x
Cc1cccc(NC(=S)NC(=O)CCc2ccccc2)c1,-19,19*,-35,-82,15,25
CCCCCCc1cc2cc(C(=O)Nc3ccccc3)c(=O)oc2cc1O,-70,11*,-99,-39,-33,43*
